# Data taken from ChEMBL document CHEMBL4043093, “2-Oxo-3, 4-dihydropyrimido[4, 5-d]pyrimidinyl derivatives as new irreversible pan fibroblast growth factor receptor (FGFR) inhibitors” (Eur J Med Chem, 2017).
# Assays:
# [1] = target: Cyclin-dependent kinase 2 (Homo sapiens) (UniProt P24941); experiment: Inhibition of wild-type human full length CDK2 (M1 to L298 residues) expressed in Escherichia coli BL21 assessed as residual activity at 1000 nM after 30 mins by Kinomescan method relative to control
# Procedure, shortened: (§1)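 Single-point screen at a fixed 1 µM, run within a 456-kinase DiscoveRx KINOMEscan panel. Each kinase's read-out is Percent Control, i.e. signal relative to a control without compound. Hits were scored by a Percent Control < 35 cut-off, and an S(35) selectivity score was calculated across the non-mutant kinases.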
# [2] = target: MAP kinase-interacting serine/threonine-protein kinase 1 (Homo sapiens) (UniProt Q9BUB5); experiment: Inhibition of wild-type human full length MKNK1 (M1 to L424 residues) expressed in HEK293 cells assessed as residual activity at 1000 nM after 30 mins by Kinomescan method relative to control; format: cell-based
# MAP kinase-interacting serine/threonine-protein kinase 1 (Homo sapiens), sequence (Q9BUB5 whole entry, looked up, the tested form may be a part): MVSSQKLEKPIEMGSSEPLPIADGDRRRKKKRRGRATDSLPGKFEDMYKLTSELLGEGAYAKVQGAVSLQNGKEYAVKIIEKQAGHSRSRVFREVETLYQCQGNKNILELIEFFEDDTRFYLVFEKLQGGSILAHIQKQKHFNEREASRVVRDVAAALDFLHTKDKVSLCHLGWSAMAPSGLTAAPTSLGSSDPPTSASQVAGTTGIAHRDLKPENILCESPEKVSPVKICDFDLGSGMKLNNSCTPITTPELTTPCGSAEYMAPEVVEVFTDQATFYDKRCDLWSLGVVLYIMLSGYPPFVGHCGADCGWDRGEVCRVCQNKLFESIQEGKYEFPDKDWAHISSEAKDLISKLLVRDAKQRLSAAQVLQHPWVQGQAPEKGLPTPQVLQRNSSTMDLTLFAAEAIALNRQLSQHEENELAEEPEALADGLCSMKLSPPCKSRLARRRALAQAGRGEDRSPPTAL
# Procedure, shortened: (§2)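 Single-concentration screen at 1 µM across a 456-kinase KINOMEscan panel. The read-out is Percent Control for each kinase.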
# [3] = target: Activin receptor type-2B (Homo sapiens) (UniProt Q13705); experiment: Inhibition of wild-type human ACVR2B (H169 to D504 residues) expressed in Escherichia coli BL21 assessed as residual activity at 1000 nM after 30 mins by Kinomescan method relative to control; procedure, shortened: as §1
# Activin receptor type-2B (Homo sapiens), sequence (Q13705 whole entry, the tested form may be a part): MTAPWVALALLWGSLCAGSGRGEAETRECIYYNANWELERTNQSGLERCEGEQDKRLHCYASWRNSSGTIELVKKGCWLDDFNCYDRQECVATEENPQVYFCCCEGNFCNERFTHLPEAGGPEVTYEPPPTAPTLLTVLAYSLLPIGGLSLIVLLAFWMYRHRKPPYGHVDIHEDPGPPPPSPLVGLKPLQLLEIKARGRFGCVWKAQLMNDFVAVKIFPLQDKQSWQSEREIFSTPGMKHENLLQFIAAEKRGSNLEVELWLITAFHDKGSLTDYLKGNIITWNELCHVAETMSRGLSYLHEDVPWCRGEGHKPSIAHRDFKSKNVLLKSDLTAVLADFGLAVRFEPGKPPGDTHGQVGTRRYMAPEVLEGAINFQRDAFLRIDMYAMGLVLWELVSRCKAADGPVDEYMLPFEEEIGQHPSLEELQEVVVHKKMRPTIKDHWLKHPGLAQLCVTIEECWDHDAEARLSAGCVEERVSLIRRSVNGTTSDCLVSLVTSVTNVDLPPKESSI
# [4] = target: Mitogen-activated protein kinase kinase kinase 7 (Homo sapiens) (UniProt O43318); experiment: Inhibition of wild-type human partial length TAK1 (M1 to Q303 residues) expressed in HEK293 cells assessed as residual activity at 1000 nM after 30 mins by Kinomescan method relative to control; format: cell-based
# [5] = target: Protein-tyrosine kinase 2-beta (Homo sapiens) (UniProt Q14289); experiment: Inhibition of wild-type human full length PYK2 (M1 to E967 residues) expressed in Escherichia coli BL21 assessed as residual activity at 1000 nM after 30 mins by Kinomescan method relative to control
# Procedure, shortened: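 Single-concentration screen at 1 µM against a 456-kinase panel (KINOMEscan). Read-out is Percent Control for each kinase. Across the 403 non-mutant kinases, an S(35) selectivity score was derived as the fraction of kinases with Percent Control < 35.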
# [6] = target: ALK tyrosine kinase receptor (Homo sapiens) (UniProt Q9UM73); experiment: Inhibition of wild-type human partial length ALK (I1088 to E1409 residues) expressed in HEK293 cells assessed as residual activity at 1000 nM after 30 mins by Kinomescan method relative to control; format: cell-based
# [7] = target: Glycogen synthase kinase-3 alpha (Homo sapiens) (UniProt P49840); experiment: Inhibition of wild-type human full length GSK3A (M1 to S483 residues) expressed in Escherichia coli BL21 assessed as residual activity at 1000 nM after 30 mins by Kinomescan method relative to control; procedure, shortened: as §2
# Glycogen synthase kinase-3 alpha (Homo sapiens), sequence (P49840 2-483 limits assumed): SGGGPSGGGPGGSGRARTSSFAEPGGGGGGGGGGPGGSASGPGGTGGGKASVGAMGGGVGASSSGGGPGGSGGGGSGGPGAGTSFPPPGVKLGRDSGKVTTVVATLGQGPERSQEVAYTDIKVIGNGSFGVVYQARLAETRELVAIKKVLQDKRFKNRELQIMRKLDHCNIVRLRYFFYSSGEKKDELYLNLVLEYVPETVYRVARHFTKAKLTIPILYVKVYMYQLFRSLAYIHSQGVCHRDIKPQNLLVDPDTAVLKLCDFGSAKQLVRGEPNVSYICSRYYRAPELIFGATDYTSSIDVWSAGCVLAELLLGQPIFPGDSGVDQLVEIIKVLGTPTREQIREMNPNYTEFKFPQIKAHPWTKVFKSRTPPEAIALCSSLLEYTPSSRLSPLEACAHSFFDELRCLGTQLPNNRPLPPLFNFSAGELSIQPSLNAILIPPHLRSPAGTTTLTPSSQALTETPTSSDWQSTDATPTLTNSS
# [8] = target: Mitogen-activated protein kinase 10 (Homo sapiens) (UniProt P53779); experiment: Inhibition of wild-type human partial length JNK3 (V28 to Q422 residues) expressed in HEK293 cells assessed as residual activity at 1000 nM after 30 mins by Kinomescan method relative to control; format: cell-based
# [9] = target: Ribosomal protein S6 kinase alpha-6 (Homo sapiens) (UniProt Q9UK32); experiment: Inhibition of wild-type human partial length N-terminal RSK4 kinase domain 1 (M1 to E397 residues) expressed in HEK293 cells assessed as residual activity at 1000 nM after 30 mins by Kinomescan method relative to control; format: cell-based
# [10] = target: Mitogen-activated protein kinase kinase kinase 3 (Homo sapiens) (UniProt Q99759); experiment: Inhibition of wild-type human partial length MAP3K3 (E320 to Y626 residues) expressed in HEK293 cells assessed as residual activity at 1000 nM after 30 mins by Kinomescan method relative to control; format: cell-based
# [11] = target: Discoidin domain-containing receptor 2 (Homo sapiens) (UniProt Q16832); experiment: Inhibition of wild-type human partial length DDR2 (V555 to E855 residues) expressed in HEK293 cells assessed as residual activity at 1000 nM after 30 mins by Kinomescan method relative to control; format: cell-based
# [12] = target: Serine/threonine-protein kinase MRCK alpha (Homo sapiens) (UniProt Q5VT25); experiment: Inhibition of wild-type human partial length MRCKA (L57 to V418 residues) expressed in Escherichia coli BL21 assessed as residual activity at 1000 nM after 30 mins by Kinomescan method relative to control
# Serine/threonine-protein kinase MRCK alpha (Homo sapiens), sequence (Q5VT25 whole entry, the tested form may be a part): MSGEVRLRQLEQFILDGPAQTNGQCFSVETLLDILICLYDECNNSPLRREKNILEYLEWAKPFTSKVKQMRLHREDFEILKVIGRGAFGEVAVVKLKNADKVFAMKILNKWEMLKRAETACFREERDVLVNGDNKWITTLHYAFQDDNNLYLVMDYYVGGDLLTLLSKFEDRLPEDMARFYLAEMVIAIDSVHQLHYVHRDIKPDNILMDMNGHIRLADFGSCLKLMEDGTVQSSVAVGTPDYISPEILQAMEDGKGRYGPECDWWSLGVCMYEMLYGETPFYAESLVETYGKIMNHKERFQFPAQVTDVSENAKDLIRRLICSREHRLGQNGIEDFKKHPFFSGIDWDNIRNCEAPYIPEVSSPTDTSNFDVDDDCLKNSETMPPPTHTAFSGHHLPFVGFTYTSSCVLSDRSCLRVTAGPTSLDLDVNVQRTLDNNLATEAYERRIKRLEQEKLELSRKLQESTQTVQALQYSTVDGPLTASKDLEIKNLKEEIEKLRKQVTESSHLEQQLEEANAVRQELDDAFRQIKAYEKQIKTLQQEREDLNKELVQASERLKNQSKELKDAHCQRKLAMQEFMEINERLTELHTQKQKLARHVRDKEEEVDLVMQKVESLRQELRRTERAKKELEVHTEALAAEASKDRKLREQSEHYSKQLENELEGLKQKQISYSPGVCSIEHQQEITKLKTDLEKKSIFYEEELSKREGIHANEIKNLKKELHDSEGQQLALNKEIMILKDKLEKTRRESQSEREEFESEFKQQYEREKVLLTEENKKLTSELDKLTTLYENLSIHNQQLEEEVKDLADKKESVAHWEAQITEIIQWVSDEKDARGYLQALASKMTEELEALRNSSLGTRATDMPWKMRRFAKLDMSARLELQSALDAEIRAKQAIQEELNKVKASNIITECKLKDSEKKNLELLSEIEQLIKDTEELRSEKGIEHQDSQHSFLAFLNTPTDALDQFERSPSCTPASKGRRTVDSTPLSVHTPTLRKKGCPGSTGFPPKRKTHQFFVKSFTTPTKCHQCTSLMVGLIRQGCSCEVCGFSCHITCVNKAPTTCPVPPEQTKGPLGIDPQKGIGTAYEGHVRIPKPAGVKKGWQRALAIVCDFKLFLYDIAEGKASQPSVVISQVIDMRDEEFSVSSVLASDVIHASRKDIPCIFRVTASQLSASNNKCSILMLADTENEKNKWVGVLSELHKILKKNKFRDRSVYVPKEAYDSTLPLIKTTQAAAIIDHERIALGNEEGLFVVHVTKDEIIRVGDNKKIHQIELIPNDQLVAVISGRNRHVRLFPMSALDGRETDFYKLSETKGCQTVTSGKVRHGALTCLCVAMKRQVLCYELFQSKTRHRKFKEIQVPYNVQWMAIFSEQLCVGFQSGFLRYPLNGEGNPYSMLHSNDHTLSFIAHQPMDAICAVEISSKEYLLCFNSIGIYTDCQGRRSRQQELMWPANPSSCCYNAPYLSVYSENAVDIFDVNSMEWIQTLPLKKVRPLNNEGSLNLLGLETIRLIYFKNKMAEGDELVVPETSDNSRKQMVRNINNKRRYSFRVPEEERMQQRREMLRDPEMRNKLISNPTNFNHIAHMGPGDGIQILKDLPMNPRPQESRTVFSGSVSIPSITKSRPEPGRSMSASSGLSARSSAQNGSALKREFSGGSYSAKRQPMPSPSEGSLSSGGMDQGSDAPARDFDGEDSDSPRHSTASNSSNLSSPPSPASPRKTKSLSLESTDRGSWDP
# [13] = target: STE20-like serine/threonine-protein kinase (Homo sapiens) (UniProt Q9H2G2); experiment: Inhibition of wild-type human partial length SLK (S14 to A307 residues) expressed in Escherichia coli BL21 assessed as residual activity at 1000 nM after 30 mins by Kinomescan method relative to control
# STE20-like serine/threonine-protein kinase (Homo sapiens), sequence (Q9H2G2 whole entry, looked up, the tested form may be a part): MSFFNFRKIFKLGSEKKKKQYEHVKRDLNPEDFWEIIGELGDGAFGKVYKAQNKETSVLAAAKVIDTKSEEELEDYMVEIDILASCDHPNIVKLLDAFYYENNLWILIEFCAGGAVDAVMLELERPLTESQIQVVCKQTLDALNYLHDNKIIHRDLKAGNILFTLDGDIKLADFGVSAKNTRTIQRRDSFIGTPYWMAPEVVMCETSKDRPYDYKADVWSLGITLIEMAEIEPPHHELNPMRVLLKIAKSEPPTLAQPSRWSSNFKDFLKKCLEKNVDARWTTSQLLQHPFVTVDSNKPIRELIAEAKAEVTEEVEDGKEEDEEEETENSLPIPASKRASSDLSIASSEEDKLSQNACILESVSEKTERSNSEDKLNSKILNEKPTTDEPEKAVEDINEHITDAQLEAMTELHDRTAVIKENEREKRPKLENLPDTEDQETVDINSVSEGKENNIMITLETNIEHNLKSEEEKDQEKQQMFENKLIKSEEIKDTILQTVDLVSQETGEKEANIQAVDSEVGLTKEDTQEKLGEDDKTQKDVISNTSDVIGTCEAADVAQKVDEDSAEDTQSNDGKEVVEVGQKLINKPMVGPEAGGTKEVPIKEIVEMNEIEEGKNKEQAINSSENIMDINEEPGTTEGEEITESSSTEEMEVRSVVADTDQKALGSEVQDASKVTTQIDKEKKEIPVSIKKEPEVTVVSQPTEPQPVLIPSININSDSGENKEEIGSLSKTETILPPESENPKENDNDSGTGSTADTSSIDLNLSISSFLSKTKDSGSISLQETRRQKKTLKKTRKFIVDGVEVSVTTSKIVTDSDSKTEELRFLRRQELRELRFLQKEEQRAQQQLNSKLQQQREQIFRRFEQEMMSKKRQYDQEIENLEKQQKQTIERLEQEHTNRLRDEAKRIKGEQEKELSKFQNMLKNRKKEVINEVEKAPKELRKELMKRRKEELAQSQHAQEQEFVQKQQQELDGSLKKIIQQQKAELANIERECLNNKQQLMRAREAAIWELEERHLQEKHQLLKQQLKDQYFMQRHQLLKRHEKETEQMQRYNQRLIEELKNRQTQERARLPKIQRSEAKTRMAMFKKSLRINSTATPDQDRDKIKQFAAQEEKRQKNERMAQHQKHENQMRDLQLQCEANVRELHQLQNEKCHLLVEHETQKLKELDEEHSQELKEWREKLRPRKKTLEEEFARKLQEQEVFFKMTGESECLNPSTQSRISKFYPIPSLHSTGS
# [14] = target: Mitogen-activated protein kinase kinase kinase 14 (Homo sapiens) (UniProt Q99558); experiment: Inhibition of wild-type human partial length NIK (L318 to P947 residues) expressed in HEK293 cells assessed as residual activity at 1000 nM after 30 mins by Kinomescan method relative to control; format: cell-based
# [15] = target: Proto-oncogene tyrosine-protein kinase receptor Ret (Homo sapiens) (UniProt P07949); experiment: Inhibition of wild-type human partial length RET (E713 to D1014 residues) expressed in Escherichia coli BL21 assessed as residual activity at 1000 nM after 30 mins by Kinomescan method relative to control
# [16] = target: Megakaryocyte-associated tyrosine-protein kinase (Homo sapiens) (UniProt P42679); experiment: Inhibition of wild-type human full length CTK (M43 to P508 residues) expressed in HEK293 cells assessed as residual activity at 1000 nM after 30 mins by Kinomescan method relative to control; format: cell-based; procedure, shortened: as §2
# [17] = target: Dual specificity protein kinase CLK4 (Homo sapiens) (UniProt Q9HAZ1); experiment: Inhibition of wild-type human partial length CLK4 (R135 to K481 residues) expressed in Escherichia coli BL21 assessed as residual activity at 1000 nM after 30 mins by Kinomescan method relative to control
# [18] = target: Testis-specific serine/threonine-protein kinase 1 (Homo sapiens) (UniProt Q9BXA7); experiment: Inhibition of wild-type human full length TSSK1B (M1 to Q367 residues) expressed in Escherichia coli BL21 assessed as residual activity at 1000 nM after 30 mins by Kinomescan method relative to control
# [19] = target: Tyrosine-protein kinase ABL2 (Homo sapiens) (UniProt P42684); experiment: Inhibition of wild-type human ABL2 (A248 to G542 residues) expressed in Escherichia coli BL21 assessed as residual activity at 1000 nM after 30 mins by Kinomescan method relative to control; procedure, shortened: as §1
# [20] = target: Hormonally up-regulated neu tumor-associated kinase (Homo sapiens) (UniProt P57058); experiment: Inhibition of wild-type human partial length HUNK (A31 to K354 residues) expressed in Escherichia coli BL21 assessed as residual activity at 1000 nM after 30 mins by Kinomescan method relative to control
# [21] = target: Dual specificity mitogen-activated protein kinase kinase 4 (Homo sapiens) (UniProt P45985); experiment: Inhibition of wild-type human partial length MEK4 (S84 to D399 residues) expressed in HEK293 cells assessed as residual activity at 1000 nM after 30 mins by Kinomescan method relative to control; format: cell-based
# Dual specificity mitogen-activated protein kinase kinase 4 (Homo sapiens), sequence (P45985 whole entry, the tested form may be a part): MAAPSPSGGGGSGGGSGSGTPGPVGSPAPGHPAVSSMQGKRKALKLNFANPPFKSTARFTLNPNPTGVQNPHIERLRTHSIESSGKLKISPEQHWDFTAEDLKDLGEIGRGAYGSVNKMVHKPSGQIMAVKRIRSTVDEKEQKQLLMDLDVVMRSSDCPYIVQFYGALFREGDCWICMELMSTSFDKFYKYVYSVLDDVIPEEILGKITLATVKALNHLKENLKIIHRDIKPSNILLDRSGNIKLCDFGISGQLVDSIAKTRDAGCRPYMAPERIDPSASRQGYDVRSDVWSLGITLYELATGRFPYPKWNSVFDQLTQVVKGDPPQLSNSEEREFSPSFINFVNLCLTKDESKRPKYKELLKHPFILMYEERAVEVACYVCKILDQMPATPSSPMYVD
smiles,measurement,setting,value
COc1cc(OC)c(Cl)c(N2Cc3cnc(Nc4ccc(F)cc4)nc3N(C3CCN(C(=O)/C=C/CN(C)C)CC3)C2=O)c1Cl,Activity,[1],100%
same,Activity,[2],88%
same,Activity,[3],98%
same,Activity,[4],100%
same,Activity,[5],91%
same,Activity,[6],100%
same,Activity,[7],100%
same,Activity,[8],100%
same,Activity,[9],100%
same,Activity,[10],1.9%
same,Activity,[11],77%
same,Activity,[12],98%
same,Activity,[13],100%
same,Activity,[14],93%
same,Activity,[15],8.1%
same,Activity,[16],100%
same,Activity,[17],93%
same,Activity,[18],89%
same,Activity,[19],26%
same,Activity,[20],100%
same,Activity,[21],100%
